Source: ChEMBL document CHEMBL1128214, “Structure-based design of sulfonamide-substituted non-peptidic HIV protease inhibitors” (J Med Chem, 1995)

Tests used:
[1] = test system: Human immunodeficiency virus 1; experiment: Antiviral potency of compound determined against human immunodeficiency virus type 1; assay type: functional, organism-based
Method in brief: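 Antiviral activity measured in MT4 cells acutely infected with HIV-1 IIIB; potency reported as IC50.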

[2] = molecular target: Human immunodeficiency virus type 1 protease (Human immunodeficiency virus 1, UniProt Q72874); experiment: Inhibitory activity against HIV-1 protease
[3] = The steady-state volume of distribution was determined in an aqueous sodium hydroxide solution adjusted to pH 10 at 2.5 mg/kg administered intravenously dosage in rats; assay type: ADME, organism-based; design: dose 2.5 mg/kg, route intravenous; conditions: rat, in vivo, iv, read-out: Vss
Method in brief: (§1)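 Plasma concentration–time data were analysed by noncompartmental methods. The […] (β) and half-life were estimated, and total body clearance and steady-state volume of distribution were calculated. Values are mean ± SD.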

[4] = The total body administered intravenously in dog; assay type: ADME, organism-based, Canis lupus familiaris; conditions: in vivo, iv, read-out: Vss; method in brief: as §1
[5] = Maximum concentration was determined in an aqueous sodium hydroxide solution adjusted to pH 10 at 5 mg/kg dosage administered perorally in rats; assay type: ADME, organism-based; design: dose 5 mg/kg, route oral; conditions: rat, in vivo, po
Method in brief: (§2)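 Single oral dose given as an aqueous sodium hydroxide solution adjusted to pH 10. Plasma concentrations were followed over time. Cmax, tmax and bioavailability (F) were calculated from the time-course data by noncompartmental analysis. Values are mean ± SD.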

[6] = The half life time estimated was determined in an aqueous sodium hydroxide solution adjusted to pH 10 at 5 mg/kg dosage administered intravenously in dog; assay type: ADME, organism-based; design: dose 5 mg/kg, route intravenous; conditions: in vivo, iv; method in brief: as §1
[7] = Bioavailability (F) was determined in an aqueous sodium hydroxide solution adjusted to pH 10 at 10 mg/kg dosage administered perorally in dog; assay type: ADME, organism-based; conditions: eutheria, in vivo, po; method in brief: as §2
[8] = Bioavailability (F) was determined in an aqueous sodium hydroxide solution adjusted to pH 10 at 5 mg/kg dosage administered perorally in rats; assay type: ADME, organism-based; conditions: eutheria, in vivo, po; method in brief: as §2
[9] = Time of maximum concentration was determined in an aqueous sodium hydroxide solution adjusted to pH 10 at 10 mg/kg dosage administered perorally in dog; assay type: ADME, organism-based, Canis lupus familiaris; design: dose 10 mg/kg, route oral; conditions: in vivo, po; method in brief: as §2
[10] = Time of maximum concentration was determined in an aqueous sodium hydroxide solution adjusted to pH 10 at 5 mg/kg dosage administered perorally in rats; assay type: ADME, organism-based; design: dose 5 mg/kg, route oral; conditions: rat, in vivo, po; method in brief: as §2
[11] = The half life time estimated was determined in an aqueous sodium hydroxide solution adjusted to pH 10 at 2.5 mg/kg dosage administered intravenously in rats; assay type: ADME, organism-based; design: dose 2.5 mg/kg, route intravenous; conditions: rat, in vivo, iv; method in brief: as §1
[12] = Maximum concentration was determined in an aqueous sodium hydroxide solution adjusted to pH 10 at 10 mg/kg dosage administered perorally in dog; assay type: ADME, organism-based, Canis lupus familiaris; design: dose 10 mg/kg, route oral; conditions: in vivo, po; method in brief: as §2

## O=c1c2c(oc(O)c1C(c1cccc(NS(=O)(=O)c3ccccc3)c1)C1CC1)CCCCCC2 (stereo not drawn)
[1]
  IC50: 5000 nM

## Cc1cccc(S(=O)(=O)Nc2cccc(C(c3c(O)c4c(oc3=O)CCCCCC4)C3CC3)c2)c1 (stereo not drawn)
[1]
  IC50: 4000 nM
[2]
  Ki: 5 nM

## N#Cc1ccc(S(=O)(=O)Nc2cccc(C(c3c(O)c4c(oc3=O)CCCCCC4)C3CC3)c2)cc1 (stereo not drawn)
[1]
  IC50: 1500 nM
[3]
  Vd: 0.11 L/kg
[4]
  Vd: 0.084 L/kg
[5]
  Cmax: 24.2 µM
[6]
  half-life: 6.3 h
[7]
  bioavailability: 76.7%
[8]
  bioavailability: 41.9%
[9]
  Tmax: 1 h
[10]
  Tmax: 1 h
[11]
  half-life: 3 h
[12]
  Cmax: 156 µM

## Cc1ccccc1S(=O)(=O)Nc1cccc(C(c2c(O)c3c(oc2=O)CCCCCC3)C2CC2)c1 (stereo not drawn)
[1]
  IC50: > 10000 nM
[2]
  Ki: 9 nM

## Cc1ccc(S(=O)(=O)Nc2cccc(C(c3c(O)c4c(oc3=O)CCCCCC4)C3CC3)c2)cc1 (stereo not drawn)
[1]
  IC50: 3600 nM
[2]
  Ki: 3 nM
